Our source for the EC50, IC50 and TI values is ChEMBL document CHEMBL1130339, “Structural analogues of the calanolide anti-HIV agents. Modification of the trans-10,11-dimethyldihydropyran-12-ol ring (ring C)” (J Med Chem, 1997).

For orientation: EC50 means the concentration that produces a half-maximal response. Read a low EC50 as a more potent agent. A word on the IC50: it is the midpoint of a concentration-inhibition curve. A lower IC50 goes with inhibition by little substance.

Data set [1] relates to CEM-SS. Put plainly: Concentration required to protect CEM-SS cells from HIV-1 mediated uM. The class given is functional, cell-based, Homo sapiens. The procedure, abridged:
(§1)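 CEM-SS cells were infected with HIV-1 RF at MOI about 0.12 TCID50/cell for 4 h at 37 °C, then the virus supernatant was removed. Cells at 10^4/well were exposed to compound diluted from DMSO (maximum 100 µM) in triplicate wells. After 6 days at 37 °C, 5% CO2, viability was read with XTT. EC50 = concentration giving 50% protection from viral cytopathicity relative to infected controls.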

Data set [2] deals with CEM-SS. The experiment in a line: Antiviral activity against HIV-1 determined by concentration which resulted in cytotoxicity of 50% of CEM-SS cell population relative to drug-free controls. The class given is functional, cell-based. Conditions: Homo sapiens; call rule not given here. The method in brief:
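Cytotoxicity in uninfected CEM-SS cells (RPMI 1640, 10% heat-inactivated FCS, 25 mM HEPES, antibiotics; 37 °C, 5% CO2). Compounds dissolved in DMSO, diluted in medium, top concentration 100 µM, duplicate wells per concentration. 10^4 cells/well, 6-day incubation, viability by XTT dye. IC50 = concentration reducing cell growth by 50% of uninfected controls.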

Data set [3] has as its system CEM-SS. Put plainly: Concentration required to protect CEM-SS cells from HIV-1 mediated cytopathicity by 50% relative to drug-free controls was determined. The class given is functional, cell-based, Homo sapiens. The procedure, abridged: as §1
Background: Damage to the host cells serves as the signal in cytopathic effect assays.

The nature of data set [4]: Therapeutic Index (IC50/EC50). The method in brief: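 Ratio of cytotoxic IC50 in uninfected CEM-SS cells to antiviral EC50 in HIV-1 RF-infected CEM-SS cells, both from 6-day XTT viability readings. Not determined when no EC50 was available.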
Data set [5] has as its target Human immunodeficiency virus type 1 reverse transcriptase (Human immunodeficiency virus 1, UniProt Q72547). Put plainly: Inhibition of HIV-1 reverse transcriptase using a poly(rC):oligo(dG)12-18 template primer. The procedure, abridged: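 HIV-1 reverse transcriptase inhibition was measured with a poly(rC):oligo(dG)12-18 template:primer system.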

Take `CCCc1cc(=O)oc2c3c(c4c(c12)OC(C)(C)C=C4)OC[C@H](C)C3=O` (racemic): in the data set with CEM-SS [1], the EC50 entry is “Not Active”.

Regarding `CCCc1cc(=O)oc2c3c(c4c(c12)OC(C)(C)C=C4)O[C@H](C(C)C)[C@@H](C)[C@H]3O` (racemic), the EC50 result with CEM-SS [1] was “Not Active”. The compound also had an IC50 in the data set on CEM-SS [2] of 6.5 µM.

`CCCc1cc(=O)oc2c3c(c4c(c12)OC(C)(C)C=C4)O[C@H](C)[C@H](C)[C@H]3O` (racemic) had an IC50 in the data set on CEM-SS [2] of 20 µM. The EC50 with CEM-SS [3] (Homo sapiens, CEM-SS) was greater than 100000 nM.

With `CCCc1cc(=O)oc2c(C(=O)[C@H](C)[C@H](C)O)c(O)c3c(c12)OC(C)(C)C=C3` (racemic), half-maximal inhibition in the data set with CEM-SS [2] (IC50) was put at 24 µM. Also, the TI in data set [4] worked out at 3.9 Ratio. Further, the EC50 in the data set on CEM-SS [3] (Homo sapiens, CEM-SS) is 6200 nM.

Regarding `CCCc1cc(=O)oc2c3c(c4c(c12)OC(C)(C)C=C4)O[C@H](C(C)C)[C@@H](C)[C@@H]3O` (racemic), the EC50 result in the data set with CEM-SS [1] was “Not Active”. Moreover, in the data set with CEM-SS [2], the IC50 was found to be 6.5 µM.

For `CCCc1cc(=O)oc2c3c(c4c(c12)OC(C)(C)C=C4)O[C@H](CC)[C@H](C)[C@H]3O` (racemic), the EC50 entry in the data set on CEM-SS [1] was “Not Active”. In addition, it took 21 µM to reach half-maximal inhibition with CEM-SS [2] (IC50).

For `CCCc1cc(=O)oc2c3c(c4c(c12)OC(C)(C)C=C4)O[C@H](C)[C@H](C)C3=O` (racemic), the IC50 in the data set with CEM-SS [2] was 12 µM. Moreover, the TI in data set [4] was 4.3 Ratio. The EC50 is 2800 nM in the data set with CEM-SS [3] (Homo sapiens, CEM-SS) and greater than 100 µM in data set [5].

Regarding `CCCc1cc(=O)oc2c3c(c4c(c12)OC(C)(C)C=C4)O[C@H](C)C(C)(C)C3=O`, it took 19 µM to reach half-maximal inhibition in the data set on CEM-SS [2] (IC50). Also, in the data set on CEM-SS [3] (Homo sapiens, CEM-SS), the EC50 is greater than 100000 nM.

Turning to `CCCc1cc(=O)oc2c(C(=O)C(C)C(C)(C)O)c(O)c3c(c12)OC(C)(C)C=C3` (racemic), the EC50 result in the data set on CEM-SS [1] is reported as “Not Active”.

As to `CCCc1cc(=O)oc2c3c(c4c(c12)OC(C)(C)C=C4)OC(C)(C)[C@H](C)[C@H]3O` (racemic), in the data set with CEM-SS [2], the IC50 came to 21 µM. This compound also came in with a TI in data set [4] of 3.7 Ratio. Further, the EC50 came to 5700 nM in the data set on CEM-SS [3] (Homo sapiens, CEM-SS) and 5 µM in data set [5].

As for `CCCc1cc(=O)oc2c3c(c4c(c12)OC(C)(C)C=C4)OC[C@H](C)C31OCOCO1` (racemic), in the data set with CEM-SS [1], the EC50 entry is reported as “Not Active”. The compound further had an IC50 in the data set on CEM-SS [2] of 6.3 µM.

In the case of `CCCc1cc(=O)oc2c3c(c4c(c12)OC(C)(C)C=C4)O[C@H](C)[C@@H](C)[C@@H]3O` [CALANOLIDE A], 23 µM corresponded to half-maximal inhibition in the data set with CEM-SS [2] (IC50). In data set [4], the TI was 85 Ratio. Further, the EC50 in the data set with CEM-SS [3] (Homo sapiens, CEM-SS) was 270 nM; in data set [5], 0.32 µM.

In turn, `CCCc1cc(=O)oc2c(C(=O)[C@@H](C)[C@H](C)O)c(O)c3c(c12)OC(C)(C)C=C3` (racemic) registered an IC50 with CEM-SS [2] of 22 µM. Further, in data set [4], the TI stood at 9.6 Ratio. Moreover, the EC50 in the data set with CEM-SS [3] (Homo sapiens, CEM-SS) worked out at 2300 nM.

On to `CCCc1cc(=O)oc2c3c(c4c(c12)OC(C)(C)C=C4)O[C@H](CC)[C@@H](C)C3=O` (racemic), for which the IC50 in the data set on CEM-SS [2] amounted to 18 µM. The EC50 in the data set on CEM-SS [3] (Homo sapiens, CEM-SS) is greater than 100000 nM.

Consider `CCCc1cc(=O)oc2c3c(c4c(c12)OC(C)(C)C=C4)O[C@H](C(C)C)[C@H](C)[C@@H]3O` (racemic), for which the EC50 entry with CEM-SS [1] is given as “Not Active”. The IC50 with CEM-SS [2] amounted to 6.9 µM.

As for `CCCc1cc(=O)oc2c3c(c4c(c12)OC(C)(C)C=C4)O[C@H](CC)[C@H](C)[C@@H]3O` (racemic), the EC50 result with CEM-SS [1] is listed as “Not Active”. In the data set with CEM-SS [2], this compound gave an IC50 of 12 µM.

As for `CCCc1cc(=O)oc2c3c(c4c(c12)OC(C)(C)C=C4)O[C@H](C)[C@@H](C)[C@@H]3O` (racemic) [CALANOLIDE A], the TI in data set [4] is on record as 47 Ratio. Further, the EC50 is 490 nM in the data set on CEM-SS [3] (cem-ss) and 0.97 µM in data set [5].

`CCCc1cc(=O)oc2c(C(O)CC)c(OCC)c3c(c12)OC(C)(C)C=C3` (racemic): in the data set on CEM-SS [1], the EC50 entry was “Not Active”. Moreover, half-maximal inhibition in the data set on CEM-SS [2] (IC50) was put at 16 µM.

For the compound `CCCc1cc(=O)oc2c3c(c4c(c12)OC(C)(C)C=C4)OC(C)(C)CC3O` (racemic), the EC50 entry with CEM-SS [1] was “Not Active”. This compound showed an IC50 with CEM-SS [2] of 11 µM.

Turning to `CCCc1cc(=O)oc2c3c(c4c(c12)OC(C)(C)C=C4)OC(C)(C)[C@H](C)[C@@H]3O` (racemic), in the data set with CEM-SS [2], the IC50 was 21 µM. The EC50 with CEM-SS [3] (Homo sapiens, CEM-SS) was greater than 100000 nM.

With `CCCc1cc(=O)oc2c3c(c4c(c12)OC(C)(C)C=C4)O[C@H](CC)[C@@H](C)[C@@H]3O` (racemic), in the data set on CEM-SS [2], half-maximal inhibition (IC50) required 18 µM. The same compound registered a TI in data set [4] of 9 Ratio. For the same compound, the EC50 in the data set with CEM-SS [3] (Homo sapiens, CEM-SS) came out at 2000 nM; in data set [5] it was 3.2 µM.

Regarding `CCCc1cc(=O)oc2c3c(c4c(c12)OC(C)(C)C=C4)OC[C@H](C)[C@H]3O` (racemic), in the data set with CEM-SS [1], the EC50 entry is listed as “Not Active”. In addition, in the data set with CEM-SS [2], the IC50 was 22 µM.

`CCCc1cc(=O)oc2c3c(c4c(c12)OC(C)(C)C=C4)O[C@H](C)C(C)(C)[C@H]3O` (racemic) showed an IC50 with CEM-SS [2] of 15 µM. In data set [4], the TI came out at 6.2 Ratio. Moreover, the EC50 is 2400 nM in the data set on CEM-SS [3] (Homo sapiens, CEM-SS) and 32 µM in data set [5].

`CCCc1cc(=O)oc2c3c(c4c(c12)OC(C)(C)C=C4)O[C@H](CC)[C@@H](C)[C@H]3O` (racemic) registered an IC50 with CEM-SS [2] of 14 µM. In data set [4], this compound came in with a TI of 8.2 Ratio. The EC50 in the data set with CEM-SS [3] (Homo sapiens, CEM-SS) came to 1700 nM; in data set [5], 2 µM.

On to `CCCc1cc(=O)oc2c3c(c4c(c12)OC(C)(C)C=C4)O[C@H](C)[C@H](C)[C@@H]3O` (racemic) [CALANOLIDE C], for which the EC50 entry in the data set on CEM-SS [1] is on record as “Not Active”. The same compound came in with an IC50 in the data set on CEM-SS [2] of 18 µM.

In the data set with CEM-SS [2], `CCCc1cc(=O)oc2c3c(c4c(c12)OC(C)(C)C=C4)OC[C@H](C)[C@@H]3O` (racemic) yielded an IC50 of 22 µM. The same compound had a TI in data set [4] of 3.1 Ratio. For the same compound, the EC50 in the data set with CEM-SS [3] (Homo sapiens, CEM-SS) came out at 7200 nM; in data set [5], 50 µM.

Turning to `CCCc1cc(=O)oc2c1c1c(c3oc(C)c(C)c(=O)c32)C=CC(C)(C)O1`, the EC50 result with CEM-SS [1] is “Not Active”. The compound further yielded an IC50 in the data set on CEM-SS [2] greater than 100 µM.

For `CCCc1cc(=O)oc2c3c(c4c(c12)OC(C)(C)C=C4)O[C@H](C(C)C)[C@@H](C)C3=O` (racemic), the EC50 result in the data set on CEM-SS [1] is listed as “Not Active”. Moreover, inhibition with CEM-SS [2] was half-maximal at 21 µM (IC50).

In the data set with CEM-SS [2], `CCCc1cc(=O)oc2c3c(c4c(c12)OC(C)(C)C=C4)O[C@H](C)[C@@H](C)C3=O` (racemic) had an IC50 of 19 µM. Moreover, the TI in data set [4] stood at 16 Ratio. Besides, the EC50 in the data set with CEM-SS [3] (Homo sapiens, CEM-SS) amounted to 1200 nM; in data set [5], 40 µM.

Take `CCCc1cc(=O)oc2c3c(c4c(c12)OC(C)(C)C=C4)OC(C)(C)[C@H](C)C3=O` (racemic): the concentration giving a half-maximal response (EC50) entry in the data set with CEM-SS [1] is listed as “Not Active”. Further, the IC50 in the data set on CEM-SS [2] amounted to 2.4 µM.

As for `CCCc1cc(=O)oc2c3c(c4c(c12)OC(C)(C)C=C4)O[C@H](C)C(C)(C)[C@@H]3O`, the EC50 entry in the data set with CEM-SS [1] is on record as “Not Active”. This compound also came in with an IC50 in the data set on CEM-SS [2] of 20 µM.

Take `CCCc1cc(=O)oc2c(C(=O)C(C)(C)C(C)O)c(O)c3c(c12)OC(C)(C)C=C3` (racemic): the 50% effective concentration (EC50) entry in the data set on CEM-SS [1] was “Not Active”. For the same compound, the 50% inhibitory concentration (IC50) in the data set with CEM-SS [2] was found to be 37 µM.

`CCCc1cc(=O)oc2c(C(=O)CC)c(OCC)c3c(c12)OC(C)(C)C=C3`: the EC50 entry in the data set on CEM-SS [1] was “Not Active”. This compound gave an IC50 in the data set with CEM-SS [2] of 6.6 µM.
